Results reported in ChEMBL document CHEMBL1143676, “2,4,6-Trisubstituted pyridines: Synthesis, topoisomerase I and II inhibitory activity, cytotoxicity, and structure-activity relationship” (Bioorg Med Chem, 2007).
Calls of active or inactive are those of the source. The calls are words filed in the database; no cut-off is given here.

How the values were obtained:
[1] = organism: Homo sapiens; assay: Inhibition of human topoisomerase 2 at 100 uM
[2] = organism: Homo sapiens; assay: Inhibition of human topoisomerase 2 at 20 uM
[3] = organism: Bos taurus; assay: Inhibition of calf thymus topoisomerase 1 assessed as relaxation of supercoiled plasmid DNA at 100 uM
Outline: (§1)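 Compound was added at 20 or 100 μM and the mix incubated 30 min at 37 °C. Reactions were stopped with SDS/bromophenol blue/glycerol dye, run on 1% agarose in TAE for 1 h, and stained with ethidium bromide.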

[4] = organism: Bos taurus; assay: Inhibition of calf thymus topoisomerase 1 assessed as relaxation of supercoiled plasmid DNA at 20 uM; outline: as §1
[5] = system: SK-MEL-2; assay: Cytotoxicity against human SK-MEL-2 cells after 48 hrs by SRB method; assay type: functional, cell-based; conditions: SK-MEL-2, 48 h
Outline: (§2)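 SRB assay following the NCI protocol. Cells were kept in log growth with a medium change 24 h before the assay, then trypsinized and seeded at 5 × 10³ (A549, HCT15), 1 × 10⁴ (SK-MEL-2) or 2 × 10⁴ (SK-OV-3) cells/well. After 24 h preincubation at 37 °C in 5% CO₂, compounds in DMSO were added as six 3-fold dilutions (final DMSO <0.5%) for 48 h. Cells were fixed in cold 10% TCA and stained with 0.4% SRB. Bound dye was dissolved in 10 mM Tris (pH 10.5) and absorbance read at 520 nm. Survival fractions came from regression of viability against concentration.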

[6] = system: SK-OV-3; assay: Cytotoxicity against human SKOV3 cells after 48 hrs by SRB method; assay type: functional, cell-based; conditions: SK-OV-3, 48 h; outline: as §2
[7] = system: HCT-15; assay: Cytotoxicity against human HCT15 cells after 48 hrs by SRB method; assay type: functional, cell-based; conditions: HCT-15, 48 h; outline: as §2
[8] = system: A549; assay: Cytotoxicity against human A549 cells after 48 hrs by SRB method; assay type: functional, cell-based; conditions: A549, 48 h; outline: as §2

| SMILES | Activity [1] | Activity [2] | IC50 [5] [µM] | IC50 [6] [µM] | IC50 [7] [µM] | IC50 [8] [µM] | also measured |
| --- | --- | --- | --- | --- | --- | --- | --- |
| c1coc(-c2cc(-c3ccoc3)cc(-c3ccncc3)n2)c1 | Active | Active | – | – | – | – | – |
| c1csc(-c2cc(-c3ccsc3)cc(-c3ccncc3)n2)c1 | – | – | – | – | – | – | Activity [3]: Active; Activity [4]: Active |
| c1coc(-c2cc(-c3ccsc3)cc(-c3ccncc3)n2)c1 | Active | Active | – | – | – | – | – |
| c1cc(-c2cc(-c3ccsc3)cc(-c3ccsc3)n2)ccn1 | – | – | 9.76 | 9.86 | 2.54 | 27.8 | – |
| c1cncc(-c2cc(-c3ccncc3)nc(-c3ccco3)c2)c1 | – | – | – | – | – | – | Activity [3]: Active; Activity [4]: Active |
| c1cncc(-c2cc(-c3ccco3)cc(-c3cccs3)n2)c1 | – | – | 1.95 | 5.9 | 5.87 | 14.5 | – |
| c1cncc(-c2cc(-c3ccsc3)cc(-c3cccs3)n2)c1 | – | – | 5.61 | 7.49 | 4.06 | 2.73 | – |
| c1csc(-c2cc(-c3ccncc3)nc(-c3cccs3)c2)c1 | – | – | 3.68 | 5.75 | 1.72 | 4.16 | – |
| c1cc(-c2cc(-c3ccncc3)nc(-c3ccsc3)c2)ccn1 | Active | Active | – | – | – | – | – |
| c1csc(-c2cc(-c3ccoc3)cc(-c3ccncc3)n2)c1 | Active | Active | – | – | – | – | – |
| c1cc(-c2cc(-c3ccoc3)cc(-c3ccsc3)n2)ccn1 | Active | Active | – | – | – | – | – |
| c1cncc(-c2cc(-c3ccncc3)nc(-c3cccs3)c2)c1 | Active | Active | – | – | – | – | – |
| COc1cc([C@@H]2c3cc4c(cc3[C@@H](O[C@@H]3O[C@@H]5CO[C@@H](C)O[C@H]5[C@H](O)[C@H]3O)[C@H]3COC(=O)[C@H]23)OCO4)cc(OC)c1O [ETOPOSIDE] | – | – | 0.3 | 1.72 | 2.43 | 0.32 | – |
| c1ccc(-c2cc(-c3ccsc3)cc(-c3cccs3)n2)nc1 | – | – | – | – | – | – | Activity [3]: Active; Activity [4]: Active |
| c1ccc(-c2cc(-c3ccoc3)cc(-c3ccco3)n2)nc1 | Active | Active | – | – | – | – | – |
| c1coc(-c2cc(-c3ccncc3)nc(-c3cccs3)c2)c1 | – | – | 5.43 | 8.69 | 4.18 | 10.9 | – |
| c1coc(-c2cc(-c3cccs3)cc(-c3ccncc3)n2)c1 | – | – | – | – | – | – | Activity [3]: Active; Activity [4]: Active |
| c1csc(-c2cc(-c3ccncc3)nc(-c3ccsc3)c2)c1 | – | – | 8.94 | 14.5 | 3.79 | 5.69 | – |
